# Results taken from ChEMBL document CHEMBL1157593, “Structure-based design, synthesis, and biological studies of new anticancer norindenoisoquinoline topoisomerase I inhibitors” (2010).
# The source made the active and inactive calls. The calls are words filed in the database; no cut-off is given here.
# Test system: RPMI-8226
# Assay: Antiproliferative activity against human RPMI8226 cells
# Format: functional
row,Compound,GI50
1,COc1cc2cnc3c(c2cc1OC)Cc1c-3cc2c(c1Cn1ccnc1)OCO2,41 nM

# Test system: NCI-H460
# Assay: Antiproliferative activity against human NCI-H460 cells
# Format: functional
row,Compound,GI50
1,COc1cc2cnc3c(c2cc1OC)Cc1c-3cc2c(c1Cn1ccnc1)OCO2,130 nM

# Test system: SR
# Assay: Antiproliferative activity against human SR cells
# Format: functional
row,Compound,GI50
1,COc1cc2cnc3c(c2cc1OC)Cc1c-3cc2c(c1Cn1ccnc1)OCO2,12 nM

# Test system: CAKI-1
# Assay: Antiproliferative activity against human Caki1 cells
# Format: functional
row,Compound,GI50
1,COc1cc2cnc3c(c2cc1OC)Cc1c-3cc2c(c1Cn1ccnc1)OCO2,290 nM

# Test system: CCRF-CEM
# Assay: Antiproliferative activity against human CCRF-CEM cells
# Format: functional
row,Compound,GI50
1,COc1cc2cnc3c(c2cc1OC)Cc1c-3cc2c(c1Cn1ccnc1)OCO2,37 nM

# Test system: DU-145
# Assay: Antiproliferative activity against human DU145 cells
# Format: functional
row,Compound,GI50
1,COc1cc2cnc3c(c2cc1OC)Cc1cc2c(cc1-3)OCO2,28 nM
2,COc1cc2c3c(n(C)c(=O)c2cc1OC)-c1cc2c(cc1C3=O)OCO2,37000 nM
3,COc1cc2cnc3c(c2cc1OC)Cc1c-3cc2c(c1CN1CCOCC1)OCO2,1900 nM
4,COc1cc2cnc3c(c2cc1OC)Cc1c-3cc2c(c1C)OCO2,> 100000 nM
5,COc1cc2cnc3c(c2cc1OC)Cc1c-3cc2c(c1CN1CCCC1)OCO2,730 nM
6,COc1cc2cnc3c(c2cc1OC)Cc1c-3cc2c(c1CN(C)CCN(C)C)OCO2,3400 nM
7,CC[C@@]1(O)C(=O)OCc2c1cc1n(c2=O)Cc2cc3ccccc3nc2-1 [CAMPTOTHECIN],10 nM
8,COc1cc2cnc3c(c2cc1OC)Cc1c-3cc2c(c1CN(C)C)OCO2,1600 nM
9,COc1cc2cnc3c(c2cc1OC)Cc1c-3cc2c(c1Cn1ccnc1)OCO2,260 nM

# Test system: SF-295
# Assay: Antiproliferative activity against human SF295 cells
# Format: functional
row,Compound,GI50
1,COc1cc2cnc3c(c2cc1OC)Cc1c-3cc2c(c1Cn1ccnc1)OCO2,150 nM

# Test system: OVCAR-3
# Assay: Antiproliferative activity against human OVCAR-3 cells
# Format: functional
row,Compound,GI50
1,COc1cc2cnc3c(c2cc1OC)Cc1c-3cc2c(c1CN1CCOCC1)OCO2,1700 nM
2,COc1cc2cnc3c(c2cc1OC)Cc1c-3cc2c(c1C)OCO2,5800 nM
3,COc1cc2cnc3c(c2cc1OC)Cc1c-3cc2c(c1CN1CCCC1)OCO2,730 nM
4,COc1cc2cnc3c(c2cc1OC)Cc1c-3cc2c(c1CN(C)CCN(C)C)OCO2,7400 nM
5,COc1cc2cnc3c(c2cc1OC)Cc1c-3cc2c(c1CN(C)C)OCO2,1400 nM
6,COc1cc2cnc3c(c2cc1OC)Cc1c-3cc2c(c1Cn1ccnc1)OCO2,210 nM

# Test system: MOLT-4
# Assay: Antiproliferative activity against human MOLT4 cells
# Format: functional
row,Compound,GI50
1,COc1cc2cnc3c(c2cc1OC)Cc1c-3cc2c(c1Cn1ccnc1)OCO2,60 nM

# Test system: HOP-62
# Assay: Antiproliferative activity against human HOP62 cells
# Format: functional
row,Compound,GI50
1,COc1cc2cnc3c(c2cc1OC)Cc1cc2c(cc1-3)OCO2,72 nM
2,COc1cc2c3c(n(C)c(=O)c2cc1OC)-c1cc2c(cc1C3=O)OCO2,1300 nM
3,COc1cc2cnc3c(c2cc1OC)Cc1c-3cc2c(c1CN1CCOCC1)OCO2,2100 nM
4,COc1cc2cnc3c(c2cc1OC)Cc1c-3cc2c(c1C)OCO2,7300 nM
5,COc1cc2cnc3c(c2cc1OC)Cc1c-3cc2c(c1CN1CCCC1)OCO2,1200 nM
6,COc1cc2cnc3c(c2cc1OC)Cc1c-3cc2c(c1CN(C)CCN(C)C)OCO2,1500 nM
7,CC[C@@]1(O)C(=O)OCc2c1cc1n(c2=O)Cc2cc3ccccc3nc2-1 [CAMPTOTHECIN],10 nM
8,COc1cc2cnc3c(c2cc1OC)Cc1c-3cc2c(c1CN(C)C)OCO2,6700 nM
9,COc1cc2cnc3c(c2cc1OC)Cc1c-3cc2c(c1Cn1ccnc1)OCO2,350 nM

# Test system: MCF7
# Assay: Antiproliferative activity against human MCF7 cells
# Format: functional
row,Compound,GI50
1,COc1cc2cnc3c(c2cc1OC)Cc1c-3cc2c(c1Cn1ccnc1)OCO2,90 nM

# Test system: IGROV-1
# Assay: Antiproliferative activity against human IGROV1 cells
# Format: functional
row,Compound,GI50
1,COc1cc2cnc3c(c2cc1OC)Cc1c-3cc2c(c1Cn1ccnc1)OCO2,120 nM

# Test system: SF-539
# Assay: Antiproliferative activity against human SF539 cells
# Format: functional
row,Compound,GI50
1,COc1cc2cnc3c(c2cc1OC)Cc1cc2c(cc1-3)OCO2,< 10 nM
2,COc1cc2c3c(n(C)c(=O)c2cc1OC)-c1cc2c(cc1C3=O)OCO2,41000 nM
3,COc1cc2cnc3c(c2cc1OC)Cc1c-3cc2c(c1CN1CCOCC1)OCO2,1800 nM
4,COc1cc2cnc3c(c2cc1OC)Cc1c-3cc2c(c1C)OCO2,4600 nM
5,COc1cc2cnc3c(c2cc1OC)Cc1c-3cc2c(c1CN1CCCC1)OCO2,1900 nM
6,COc1cc2cnc3c(c2cc1OC)Cc1c-3cc2c(c1CN(C)CCN(C)C)OCO2,11000 nM
7,CC[C@@]1(O)C(=O)OCc2c1cc1n(c2=O)Cc2cc3ccccc3nc2-1 [CAMPTOTHECIN],10 nM
8,COc1cc2cnc3c(c2cc1OC)Cc1c-3cc2c(c1CN(C)C)OCO2,14000 nM
9,COc1cc2cnc3c(c2cc1OC)Cc1c-3cc2c(c1Cn1ccnc1)OCO2,280 nM

# Test system: HCT-116
# Assay: Antiproliferative activity against human HCT116 cells
# Format: functional
row,Compound,GI50
1,COc1cc2cnc3c(c2cc1OC)Cc1cc2c(cc1-3)OCO2,> 100000 nM
2,COc1cc2c3c(n(C)c(=O)c2cc1OC)-c1cc2c(cc1C3=O)OCO2,35000 nM
3,COc1cc2cnc3c(c2cc1OC)Cc1c-3cc2c(c1CN1CCOCC1)OCO2,1400 nM
4,COc1cc2cnc3c(c2cc1OC)Cc1c-3cc2c(c1C)OCO2,890 nM
5,COc1cc2cnc3c(c2cc1OC)Cc1c-3cc2c(c1CN1CCCC1)OCO2,640 nM
6,COc1cc2cnc3c(c2cc1OC)Cc1c-3cc2c(c1CN(C)CCN(C)C)OCO2,1900 nM
7,CC[C@@]1(O)C(=O)OCc2c1cc1n(c2=O)Cc2cc3ccccc3nc2-1 [CAMPTOTHECIN],30 nM
8,COc1cc2cnc3c(c2cc1OC)Cc1c-3cc2c(c1CN(C)C)OCO2,1500 nM
9,COc1cc2cnc3c(c2cc1OC)Cc1c-3cc2c(c1Cn1ccnc1)OCO2,160 nM

# Test system: MDA-MB-435
# Assay: Antiproliferative activity against human MDA-MB-435 cells
# Format: functional
row,Compound,GI50
1,COc1cc2cnc3c(c2cc1OC)Cc1cc2c(cc1-3)OCO2,< 0.01 µM
2,COc1cc2c3c(n(C)c(=O)c2cc1OC)-c1cc2c(cc1C3=O)OCO2,96 µM
3,COc1cc2cnc3c(c2cc1OC)Cc1c-3cc2c(c1C)OCO2,> 100 µM
4,COc1cc2cnc3c(c2cc1OC)Cc1c-3cc2c(c1CN1CCCC1)OCO2,2.5 µM
5,CC[C@@]1(O)C(=O)OCc2c1cc1n(c2=O)Cc2cc3ccccc3nc2-1 [CAMPTOTHECIN],0.04 µM
6,COc1cc2cnc3c(c2cc1OC)Cc1c-3cc2c(c1CN(C)C)OCO2,16 µM

# Test system: UACC-62
# Assay: Antiproliferative activity against human UACC62 cells
# Format: functional
row,Compound,GI50
1,COc1cc2cnc3c(c2cc1OC)Cc1cc2c(cc1-3)OCO2,< 10 nM
2,COc1cc2c3c(n(C)c(=O)c2cc1OC)-c1cc2c(cc1C3=O)OCO2,4200 nM
3,COc1cc2cnc3c(c2cc1OC)Cc1c-3cc2c(c1CN1CCOCC1)OCO2,100000 nM
4,COc1cc2cnc3c(c2cc1OC)Cc1c-3cc2c(c1C)OCO2,700 nM
5,COc1cc2cnc3c(c2cc1OC)Cc1c-3cc2c(c1CN1CCCC1)OCO2,6700 nM
6,COc1cc2cnc3c(c2cc1OC)Cc1c-3cc2c(c1CN(C)CCN(C)C)OCO2,730 nM
7,CC[C@@]1(O)C(=O)OCc2c1cc1n(c2=O)Cc2cc3ccccc3nc2-1 [CAMPTOTHECIN],10 nM
8,COc1cc2cnc3c(c2cc1OC)Cc1c-3cc2c(c1CN(C)C)OCO2,12000 nM
9,COc1cc2cnc3c(c2cc1OC)Cc1c-3cc2c(c1Cn1ccnc1)OCO2,210 nM

# Test system: ACHN
# Assay: Antiproliferative activity against human ACHN cells
# Format: functional
row,Compound,GI50
1,COc1cc2cnc3c(c2cc1OC)Cc1c-3cc2c(c1Cn1ccnc1)OCO2,280 nM

# Test system: HCC 2998
# Assay: Antiproliferative activity against human HCC2998 cells
# Format: functional
row,Compound,GI50
1,COc1cc2cnc3c(c2cc1OC)Cc1c-3cc2c(c1Cn1ccnc1)OCO2,1100 nM

# Test system: SN12C
# Assay: Antiproliferative activity against human SN12C cells
# Format: functional
row,Compound,GI50
1,COc1cc2cnc3c(c2cc1OC)Cc1cc2c(cc1-3)OCO2,> 100 µM
2,COc1cc2c3c(n(C)c(=O)c2cc1OC)-c1cc2c(cc1C3=O)OCO2,68 µM
3,COc1cc2cnc3c(c2cc1OC)Cc1c-3cc2c(c1CN1CCOCC1)OCO2,2.3 µM
4,COc1cc2cnc3c(c2cc1OC)Cc1c-3cc2c(c1C)OCO2,> 100 µM
5,COc1cc2cnc3c(c2cc1OC)Cc1c-3cc2c(c1CN1CCCC1)OCO2,4.4 µM
6,COc1cc2cnc3c(c2cc1OC)Cc1c-3cc2c(c1CN(C)CCN(C)C)OCO2,> 100 µM
7,CC[C@@]1(O)C(=O)OCc2c1cc1n(c2=O)Cc2cc3ccccc3nc2-1 [CAMPTOTHECIN],0.02 µM
8,COc1cc2cnc3c(c2cc1OC)Cc1c-3cc2c(c1CN(C)C)OCO2,13 µM
9,COc1cc2cnc3c(c2cc1OC)Cc1c-3cc2c(c1Cn1ccnc1)OCO2,0.6 µM

# Test system: U-251
# Assay: Antiproliferative activity against human U251 cells
# Format: functional
row,Compound,GI50
1,COc1cc2cnc3c(c2cc1OC)Cc1c-3cc2c(c1Cn1ccnc1)OCO2,160 nM

# Biological target: T1, DNA topoisomerase 1 (Homo sapiens) (UniProt P11387)
# T1 sequence (whole entry): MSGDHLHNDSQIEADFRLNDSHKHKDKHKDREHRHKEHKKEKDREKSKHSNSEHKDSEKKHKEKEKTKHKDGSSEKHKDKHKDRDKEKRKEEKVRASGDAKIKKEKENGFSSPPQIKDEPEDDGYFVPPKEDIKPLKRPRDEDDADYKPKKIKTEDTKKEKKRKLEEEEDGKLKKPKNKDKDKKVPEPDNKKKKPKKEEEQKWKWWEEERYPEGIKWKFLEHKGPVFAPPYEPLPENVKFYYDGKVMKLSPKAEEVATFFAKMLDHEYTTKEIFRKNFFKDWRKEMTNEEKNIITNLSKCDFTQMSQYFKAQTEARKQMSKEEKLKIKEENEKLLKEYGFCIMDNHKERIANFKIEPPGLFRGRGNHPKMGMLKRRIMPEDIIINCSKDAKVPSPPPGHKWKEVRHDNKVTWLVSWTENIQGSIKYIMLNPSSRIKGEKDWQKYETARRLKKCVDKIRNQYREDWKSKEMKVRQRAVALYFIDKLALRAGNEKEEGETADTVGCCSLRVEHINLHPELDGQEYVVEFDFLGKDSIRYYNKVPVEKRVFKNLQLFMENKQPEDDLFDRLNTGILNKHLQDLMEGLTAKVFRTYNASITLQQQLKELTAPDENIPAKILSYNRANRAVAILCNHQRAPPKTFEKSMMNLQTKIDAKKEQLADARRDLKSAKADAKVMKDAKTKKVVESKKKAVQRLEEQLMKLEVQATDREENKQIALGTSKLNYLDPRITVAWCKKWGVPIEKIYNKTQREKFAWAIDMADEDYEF
# Assay: Inhibition of human recombinant topoisomerase-1-mediated 117bp DNA oligonucleotide cleavage at 10 uM by PAGE
# Summary of the method: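 About 2 nM of it is incubated with recombinant Top1 in 10 mM Tris-HCl pH 7.5, 50 mM KCl, 5 mM MgCl2, 0.1 mM EDTA and 15 μg/mL BSA, with compound, for 20 min at 25 °C. Reactions are stopped with 0.5% SDS, run on 20% denaturing PAGE, and cleavage is scored semiquantitatively (0 to ++++) against 1 μM CPT.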
row,Compound,inhibition
1,COc1cc2cnc3c(c2cc1OC)Cc1cc2c(cc1-3)OCO2,Active
2,COc1cc2c3c(n(C)c(=O)c2cc1OC)-c1cc2c(cc1C3=O)OCO2,Active
3,COc1cc2cnc3c(c2cc1OC)Cc1c-3cc2c(c1CN1CCN(C)CC1)OCO2,Active
4,COc1cc2cnc3c(c2cc1OC)Cc1c-3cc2c(c1C)OCO2,Active
5,COc1cc2cnc3c(c2cc1OC)Cc1c-3cc2c(c1CN1CCCC1)OCO2,Active
6,COc1cc2cnc3c(c2cc1OC)Cc1c-3cc2c(c1CN(C)CCN(C)C)OCO2,Active
7,COc1cc2cnc3c(c2cc1OC)Cc1c-3cc2c(c1CN(C)C)OCO2,Active
8,COc1cc2cnc3c(c2cc1OC)Cc1c-3cc2c(c1Cn1ccnc1)OCO2,Active

# Test system: COLO 205
# Assay: Antiproliferative activity against human COLO205 cells
# Format: functional
row,Compound,GI50
1,COc1cc2cnc3c(c2cc1OC)Cc1c-3cc2c(c1Cn1ccnc1)OCO2,510 nM
